Bioassay records from PubChem BioAssay.
PostGolgi ctrl = growth inhibition of yeast control strain, primary screen, counter-screen for post-Golgi transport modulator project | efflux-deficient yeast background strain, growth absorbance A615, 16 h | inhibition, % at 10 µM | 98,000 tested, 5% active
Calb biofilm kill = clotrimazole potentiators killing Candida biofilms, primary screen, with clotrimazole, Alamar Blue; 85,000 tested, 0.14% active; inhibition, % at 6 µM; C. albicans biofilm + clotrimazole;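 active means inhibition above 20%; inactive means inhibition below 20%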;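 further: preformed 24 hr biofilms exposed to compound for 48 hr; 0% = biofilm without compound and 100% = blank killed by clotrimazole plus chlorhexidine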
Ecoli WT expand = growth inhibitors of wild-type E. coli, primary screen, strain BW25113, expanded library, OD600; AID 710, 2007; growth inhibition, % at 100 µM; OD600 absorbance; 98,000 tested, 0.15% active;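 active means growth inhibition above about 50% at one test dose, limit read from the data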;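 further: growth measured after 20 h incubation at 37 °C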
PTK2B oligo ant = antagonists of Pyk2 self-association, primary screen, Q293 cells, FERM NanoBiT luminescence, HTS; Protein-tyrosine kinase 2-beta (Homo sapiens), Q14289; active compounds read low; z-score (the deposit names both 25 µM and 10 µM); 99,000 tested, 0.83% active; AID 1347419, 2020;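 active means Z-score of -3 or lower, scaled per plate to the spread of control and sample wells; inactive means z-score above -3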;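 further: negative z-score means lost luminescence so less FERM oligomerization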
Target sequence (Q14289 whole entry, looked up): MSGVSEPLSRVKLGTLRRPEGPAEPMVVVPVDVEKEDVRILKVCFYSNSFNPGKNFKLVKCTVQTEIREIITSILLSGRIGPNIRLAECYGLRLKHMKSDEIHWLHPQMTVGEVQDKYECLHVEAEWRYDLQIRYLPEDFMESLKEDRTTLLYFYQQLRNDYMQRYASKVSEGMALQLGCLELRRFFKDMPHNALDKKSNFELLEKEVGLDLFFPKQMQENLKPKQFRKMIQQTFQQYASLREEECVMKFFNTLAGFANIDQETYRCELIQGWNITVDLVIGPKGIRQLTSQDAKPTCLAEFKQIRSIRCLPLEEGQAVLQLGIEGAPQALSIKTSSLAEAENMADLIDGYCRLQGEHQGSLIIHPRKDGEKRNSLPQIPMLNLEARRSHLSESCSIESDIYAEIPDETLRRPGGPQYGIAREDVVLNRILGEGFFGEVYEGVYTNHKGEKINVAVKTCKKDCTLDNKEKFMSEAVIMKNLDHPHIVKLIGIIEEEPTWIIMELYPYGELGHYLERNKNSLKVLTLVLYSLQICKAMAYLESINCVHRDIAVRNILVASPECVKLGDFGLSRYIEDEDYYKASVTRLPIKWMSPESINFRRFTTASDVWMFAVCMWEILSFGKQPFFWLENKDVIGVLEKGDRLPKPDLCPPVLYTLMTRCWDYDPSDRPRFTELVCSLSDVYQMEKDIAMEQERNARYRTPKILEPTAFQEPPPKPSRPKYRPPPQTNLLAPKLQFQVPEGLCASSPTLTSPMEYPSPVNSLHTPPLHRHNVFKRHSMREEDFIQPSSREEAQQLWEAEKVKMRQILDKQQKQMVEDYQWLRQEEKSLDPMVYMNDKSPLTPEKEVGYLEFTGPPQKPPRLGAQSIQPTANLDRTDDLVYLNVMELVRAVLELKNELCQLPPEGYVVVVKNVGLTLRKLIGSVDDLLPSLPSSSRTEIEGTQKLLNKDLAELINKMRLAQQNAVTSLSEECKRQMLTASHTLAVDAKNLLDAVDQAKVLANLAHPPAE
PostGolgi yeast = phenotypic screen on post-Golgi transport, primary screen. 98,000 tested, 0.9% active. AID 739, 2007. inhibition, % at 10 µM. post-Golgi transport phenotypic cell assay;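 further: yeast cells grown in 1536-well plates; yeast grown about 18 h at 30C before absorbance read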
Ecoli tolC = growth inhibitors of E. coli tolC mutant, primary screen, strain BW25113 ΔtolC::kan, 384-well; 65,000 tested, 2.2% active; growth inhibition, % at 10 µM (by protocol); OD615;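 active means growth inhibition at or above a cutoff equal to the mean over every tested compound plus 3 SD, cut at about 60% in these data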;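 further: growth measured after 20 h incubation at 37 °C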
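Doses: one dose of 10 µM final / Material: E. coli BW25113 ΔtolC::kan, tolC deletion mutant strain / Buffer or medium: LB with kanamycin 50 µg/mL / Evaluation: percent growth inhibition / Detection: optical density read at 615 nm / Incubation: 37 °C, 20 h exposure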
The depositor's hits bear a star; nt = no result shown. Hits are enriched below; roughly 6.5% of the tested compounds scored in any of these assays. Unless noted, no stated cut-off is given here; in the data, active means inhibition above about 30%; inactive means the rest.

SMILES | PostGolgi ctrl | Calb biofilm kill | Ecoli WT expand | PTK2B oligo ant | PostGolgi yeast | Ecoli tolC
CN=C(Nc1cc(Cl)ccc1Cl)SC1CC(=O)N(c2ccc(C(=O)OC)cc2)C1=O (stereo not drawn) | 38* | nt | -3 | 0.04 | 17 | nt
CCCc1cc(=O)[nH]c(SCC(=O)c2cc(C)n(C(C)COC)c2C)n1 (stereo not drawn) | 49* | 7 | -4 | -0.23 | -3 | 10
O=P(c1ccccc1)(c1ccccc1)C(c1ccco1)N1CCOCC1 (stereo not drawn) | 18 | 4 | 3 | 0.39 | -2 | -11
O=C(c1cc(-c2ccc(O)cc2)on1)N1CCc2ccccc2C1 | 28 | 10 | 2 | nt | 5 | 21
N#CCSc1nc2scc(-c3cccs3)c2c(=O)n1CCc1ccccc1 | 32* | 2 | -7 | -0.75 | -3 | 20
COc1ccc(OCCn2cc(/C(N)=N/O)c3ccccc32)cc1 | 1 | 3 | 10 | -0.42 | -3 | nt
O=S(=O)(c1ccc(OCC(O)CN2CCN(c3ccccc3O)CC2)cc1)N1CCOCC1 (stereo not drawn) | 45* | 7 | 4 | 1.8 | 3 | -14
CCCNC(=O)CN(c1ccc(F)cc1)S(=O)(=O)c1ccc2c(c1)OCCO2 | 0 | -2 | -8 | -1.7 | -1 | nt
COc1ccc(C(=O)Nc2cccc(-c3nnc(-c4ccco4)o3)c2)cc1 | 31* | 6 | -24 | -2.6 | 0 | nt
COc1ccc(S(=O)(=O)NCc2cccs2)cc1 | 2 | nt | 13 | 1.1 | 1 | nt
CC(CCc1ccco1)NC(=O)Nc1cccc(F)c1 (stereo not drawn) | 5 | 6 | 27 | 1.3 | 28 | nt
COc1ccc(S(=O)(=O)N(Cc2cccs2)C2CCCC2)cc1 | 31* | 5 | -2 | -0.56 | -11 | 66*
Cn1c(=O)oc2cc(S(=O)(=O)NCCN3CCCCCC3)ccc21 | -12 | 6 | 0 | 0.62 | -2 | -7
CCN(CC)Cc1c[nH]c2c(C(=O)OC)cccc12 | 11 | 6 | 0 | nt | -2 | -10
C=C(C)Cn1c(-c2ccc(OC)cc2)nc2ccccc21 | 19 | 7 | 1 | -0.4 | 0 | 1
Cc1ccc(NS(=O)(=O)c2ccc(NC(=O)[C@@H]3CCCC[C@@H]3C(=O)O)cc2)c(C)c1 | 14 | nt | 8 | 1.8 | -3 | nt
CCOC(=O)C1CCN(S(=O)(=O)c2c(C)n(C)c(=O)n(C)c2=O)CC1 | -1 | 8 | 6 | nt | 2 | -3
CCn1c(O)c(C=NCc2cccs2)c(=O)n(CC)c1=S | 57* | 1 | -3 | -0.7 | 18 | nt
O=C(Cc1cccs1)N(Cc1cccs1)C1(C(=O)NC2CCCC2)CCCCC1 | 18 | 10 | -4 | -3.4* | -6 | nt
COc1ccc(-c2csc(N(CC3CCCO3)C(=O)c3ccco3)n2)cc1 (stereo not drawn) | 24 | 5 | 5 | -2.1 | 18 | 61*
O=C1c2ccccc2NC(c2c(Cl)cccc2Cl)N1Cc1ccccc1 (stereo not drawn) | 42* | -4 | -22 | -1.7 | 65* | nt
CC12CCC(C(=O)NCc3ccc4c(c3)OCO4)(OC1=O)C2(C)C (stereo not drawn) | 33* | 4 | 1 | 0.38 | 10 | 9
COc1ccc(S(=O)(=O)N2CCN(c3c(C)cccc3C)CC2)cc1OC | 31* | 11 | -3 | nt | 11 | 34
O=C(CC1C(=O)NCCN1C(=S)Nc1ccccc1)Nc1ccc2c(c1)OCCO2 (stereo not drawn) | 4 | 9 | 0 | -1 | -1 | nt
N#CCSc1nnc(COc2cccc3ccccc23)n1-c1ccccc1 | 31* | -6 | -11 | -0.85 | -8 | 48
SMILES | PostGolgi ctrl | Calb biofilm kill | Ecoli WT expand | PTK2B oligo ant | PostGolgi yeast | Ecoli tolC
Cc1nc2c(C(=O)NCCC3=CCCCC3)c[nH]n2c(=O)c1Cl | -6 | nt | 12 | -0.33 | 3 | 79*
CCOC(=O)N1CCN(C(=O)c2oc3ccc(S(=O)(=O)N4CCCCC4)cc3c2C)CC1 | 4 | 2 | 9 | 1.6 | 0 | -2
O=C(NCc1ccccc1)c1ccc(Oc2ccc(C(=O)NCc3ccccc3)cc2)cc1 | 12 | 8 | -4 | 2.3 | 13 | nt
Cc1ccc(S(=O)(=O)Nc2cccc3ncccc23)s1 | 36* | nt | -5 | -0.19 | -2 | 100*
O=C(C1CC1)N1CCN(C(c2ccccc2)c2ccccc2)CC1 | 8 | 41* | 3 | -1.1 | 11 | nt
Cc1ccc(Nc2nc(N3CCOCC3)nc(N3CCOCC3)n2)cc1 | 0 | nt | -13 | -0.36 | 8 | -12
CC(=O)c1sc(Nc2nc(C)cc(C)n2)nc1C | 15 | 14 | 2 | 0.17 | 6 | nt
O=c1c2ccccc2nc(-c2ccccc2)n1Cc1ccco1 | 5 | 0 | 1 | -1.6 | -1 | 29
O=C1Nc2ccccc2C12OCCO2 | 12 | 6 | 7 | -0.72 | 0 | -12
O=C(COn1nnc2ccc(Cl)cc21)NC12CC3CC(CC(C3)C1)C2 | 52* | -1 | -1 | 0.51 | 6 | nt
CCN1C(=C2C(=O)c3ccccc3C2=O)C=Cc2ccccc21 | 8 | 4 | 2 | -0.94 | 0 | 0
Cc1ccc(C(=O)COC(=O)CCc2ccc(S(=O)(=O)N3CCCCC3)cc2)cc1 | nt | nt | nt | 0.36 | nt | nt
Cc1occc1C(=O)Nc1sc2c(c1C(N)=O)CCCCC2 | 31* | 4 | 0 | -0.14 | 0 | 1
CCOc1ccc2nc(NC(=O)CS(=O)(=O)c3ccccc3)sc2c1 | 51* | 0 | 7 | 0.43 | -4 | 9
CC(=O)NCCC(=O)Nc1ccc(F)cc1C | 31* | 10 | -2 | 0.06 | -2 | nt
CC1=CC(C)(C)N(C(=O)c2ccc(F)cc2)c2cc3c(cc21)OCO3 | 29 | 5 | -3 | -1.8 | 8 | 87*
Cc1ccccc1Cn1nc(C)c(NC(=O)c2noc3c2CC(C(C)(C)C)CC3)c1C (stereo not drawn) | 17 | 4 | 1 | -2.4 | 4 | 74*
COc1ccc(-c2nc(CSCC(=O)NCCC3=CCCCC3)c(C)o2)cc1OC | 19 | 5 | -7 | -0.83 | -8 | nt
Cc1ccc(Nc2nc(C)c(CCC(C)C)c(=O)[nH]2)cc1 | 19 | nt | 3 | -0.97 | 11 | 15
CCCn1c(SCC(=O)N2CCCc3ccccc32)nc2c1c(=O)n(C)c(=O)n2C | nt | 7 | nt | 0.11 | nt | 10
CCOC(=O)N1CCN(c2cc3[nH]c(=S)[nH]c3cc2F)CC1 | -9 | 1 | 1 | -0.43 | 10 | -10
CCCSc1nc(N)cc(=O)[nH]1 | 1 | 5 | 6 | 0.57 | -4 | -8
Cc1ccccc1C(=O)N1CCC(C(=O)Nc2ccc3c(c2)OCCO3)CC1 | 2 | 13 | -2 | 0.02 | -2 | nt
O=C(CSc1nnnn1-c1cccc2c1CCCC2)N1CCCCC1 | nt | 9 | nt | 0.2 | nt | nt
C=CCOc1c(OC)cc(Cl)cc1C1NC(=O)NC(C)=C1C(C)=O (stereo not drawn) | -4 | 5 | 2 | -1.7 | -5 | 13
CCOC(=O)CSc1nnc(CNc2cccc(Cl)c2)n1-c1ccccc1 | 11 | 6 | 11 | -0.16 | -10 | 14
